Source: PubChem (several laboratories)
UCH37 DUB inh – inhibitors of human UCH37 deubiquitinase, primary screen, biochemical, Ub-AMC cleavage, fluorescence; purified proteasome/UCH37; Ubiquitin carboxyl-terminal hydrolase isozyme L5 (Homo sapiens), Q9Y5K5; inhibition, % (concentration not given with the values); 0.33% of 330,000 active;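 active = mean inhibition over replicate wells above about 20%, limit read from the data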;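 also: 0% = compound-free wells with enzyme and 100% = wells lacking proteasome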
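Signal – fluorescence, ex 355 nm, em 460 nm · System – Proteasome-bound UCH37 · Input – 0.15 nM proteasome as dispensed · Timing – 30 min preincubation with enzyme, 25 min cleavage at room temperature · Read-out basis – percent inhibition of cleavage signal versus uninhibited and no-proteasome wells · Medium – Tris-HCl pH 7.4 with ATP-MgCl2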
Tb MetRS inh – T. brucei MetRS inhibitors, primary screen, biochemical, luminescence; methionyl-tRNA synthetase (Trypanosoma brucei brucei); 0.4% of 360,000 active; purified T. brucei MetRS, ATP depletion, Kinase-Glo luminescence; inhibition, % at 11.9 µM; AID 624268, 2012;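 active = inhibition above a per-plate cutoff of the control wells' mean inhibition plus 3 SD, cut at about 5.5% in these data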;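 also: 0% = DMSO wells median and 100% = median of wells with control inhibitor compound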
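Measured by: Kinase-Glo luciferase luminescence reporting remaining unconsumed ATP. Material: purified T. brucei MetRS enzyme. Doses: 11.9 µM compound single dose, 0.9% DMSO. Medium: HEPES buffer containing pyrophosphatase, BSA, spermine, DTT. Times: 15 min preincubation, 2 h reaction, all 25 °C. Reagent: methionine, ATP and bulk E. coli tRNA.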
Rin1 Abl inh – inhibitors of Rin1-Abl protein binding, primary screen, biochemical, TR-FRET; 0.4% of 360,000 active; Tyrosine-protein kinase ABL1 (Homo sapiens) + Ras and Rab interactor 1 (Homo sapiens), …; AID 588664, 2011; inhibition, % at 7.35 µM; in the data active = inhibition above about 5%, passing the limit was not always enough
ATG4B inhibitor – ATG4B protease inhibitors, primary screen, biochemical, fluorescence, uHTS; Cysteine protease ATG4B (Homo sapiens), Q9Y4P1; ATG4B cleavage of LC3-PLA2, NBD-HPC fluorescence, 1 h; AID 504462, 2011; 0.51% of 340,000 active; inhibition, % at 8.33 µM; in the data active = inhibition above about 40%
ATG4B conf – ATG4B protease inhibitors, retest, confirmation, biochemical, fluorescence, single concentration; 92% of 320 active; AID 504757, 2011; inhibition, % at 8.33 µM; shares compounds with ATG4B inhibitor; ATG4B protease fluorescent substrate cleavage assay; in the data active = inhibition above about 39%
PLA2 counter – PLA2 enzyme inhibition, counter-screen for ATG4B inhibitor project, biochemical, single concentration, uHTS hits. shares compounds with ATG4B inhibitor. purified PLA2, NBD-C6-HPC fluorescence, 45 min. inhibition, % at 8.33 µM. 66% of 1,600 active; in the data active = inhibition above about 50%
* = called active by the depositor; i = inactive; x = not tested or not shown. The list is not random: actives were taken first. Their share in the collection is about 1.4%.

SMILES | UCH37 DUB inh | Tb MetRS inh | Rin1 Abl inh | ATG4B inhibitor | PLA2 counter | others
Cc1nc(NC(=O)c2ccccc2)sc1-c1csc(NCc2ccccc2)n1 | -36.8 | -1.4 | 1.6 | 45.2* | 65.8*
Cc1ccc(N=Nc2c(N)nn(-c3ccccc3)c2N)cc1 | 10.2 | -0.1 | -2.1 | 57.3* | 70.8*
NS(=O)(=O)c1ccc(N/N=C/c2ccc(O)cc2O)c([N+](=O)[O-])c1 | x | -0.3 | -11.8 | -5.0 | x
COc1ccc(OC)c(-c2cc(C(=O)N3CCc4ccccc4C3)no2)c1 | -27.4 | -0.1 | -1.3 | 48.8* | 56.0*
COc1ccccc1NC(=O)c1csc2c1CCCC2 | 2.8 | 0.2 | -3.1 | 9.3 | x
Cc1n[nH]c(=O)c2c(NC(=O)CSc3nc4ccccc4c(=O)n3-c3ccc(OC(F)F)cc3)oc(C)c12 | 1.4 | -0.3 | 1.2 | 41.3* | 75.4*
NC1=C(Cl)C(=O)c2ccccc2C1=O | x | -0.1 | -9.8 | -1.2 | x
Cc1ccc(C)c(S(=O)(=O)N2CCN(C(=O)[C@@H]3CCCN3C(=O)c3cccs3)CC2)c1 | 1.0 | -0.3 | 3.0 | -11.4 | x
Cc1nn(Cc2c(F)c(F)c(F)c(F)c2F)c(C)c1NC(=O)c1cccc(COc2ccccc2Cl)c1 | 3.9 | 0.0 | 1.1 | 63.4* | 56.2*
O=C(COc1ccccc1-c1ccccc1)NCc1cccc(Cl)c1 | 0.2 | -0.4 | -3.3 | 56.1* | 44.5 | ATG4B conf=57.0*
Cc1ccc(C2CC(C(F)F)n3ncc(C(=O)Nc4cnn(Cc5ccccc5C)c4)c3N2)cc1 (stereo not given) | 2.5 | 3.4 | -1.0 | 53.7* | 71.3*
O=C(O)c1cccc(NC(=O)C2C3C=CC(C3)C2C(=O)OCC(F)(F)C(F)F)c1 (stereo not given) | -0.5 | -0.2 | -0.9 | -9.1 | x
O=C(NCc1cccc(Cl)c1)c1ccc(CS(=O)Cc2ccc(Cl)cc2)o1 (stereo not given) | 2.3 | 1.8 | 2.5 | 59.9* | 63.4*
Cn1cccc1-c1cc(C(=O)N/N=C/c2cc(Br)ccc2O)[nH]n1 | x | 0.1 | -2.1 | 49.1* | 56.0*
O=C(NCc1ccccc1)c1ccc(CS(=O)Cc2cccc(Cl)c2)o1 (stereo not given) | x | -0.3 | -2.1 | x | x
CC1Cc2ccccc2N1CC(=O)Nc1ccc(Cl)c(S(=O)(=O)N(C)C)c1 (stereo not given) | 2.1 | -0.1 | 5.3 | -6.6 | x
O=C(COC(=O)c1cc(Cl)ccc1[N+](=O)[O-])NCc1ccc(Cl)cc1Cl | 4.3 | 0.9 | -1.0 | 52.4* | 45.5 | ATG4B conf=64.9*
OC(COCC1COc2ccccc2O1)CN1CCc2ccccc2C1 (stereo not given) | 2.7 | 0.8 | -0.5 | -3.9 | x
Cc1ccc(NS(=O)(=O)c2cc([N+](=O)[O-])ccc2NNC(=S)Nc2cc(C)ccc2C)c(C)c1 | 9.3 | 0.5 | -0.7 | 58.5* | 72.8*
Cc1noc(C)c1C(=O)Nc1ccc(-n2ccc(C(F)(F)F)n2)cc1 | -0.4 | -0.4 | 2.7 | 3.8 | x
Cc1ccc(C)c(C=NNc2ccccn2)c1 | 4.0 | x | x | x | x
COc1ccc2cc(C(=O)C3CCCN(C(=O)c4cccnc4)C3)ccc2c1 (stereo not given) | i | -0.5 | -11.9 | 23.9 | x
COCCn1c(C)cc(C(=O)CSc2nc(C)nc3sc4c(c23)CCC4)c1C | 4.0 | -0.6 | -0.9 | 57.4* | 36.6
CCCCCOc1ccc(CSC(=N)N)cc1[N+](=O)[O-] | 5.9 | -1.2 | -2.8 | 64.4* | 61.3*
FC(F)(F)Sc1ccc(NC(=S)NCc2ccccc2)cc1 | 8.0 | 0.1 | -2.3 | 73.3* | 81.5*
SMILES | UCH37 DUB inh | Tb MetRS inh | Rin1 Abl inh | ATG4B inhibitor | PLA2 counter | others
CCCc1cc(=O)[nH]c(SCc2cc(Cl)ccc2OC(F)F)n1 | 7.5 | -0.2 | 1.3 | 56.9* | 47.8 | ATG4B conf=51.8*
CCN=C1SC(CC(=O)Nc2ccccc2OCC)C(=O)N1CC (stereo not given) | 0.0 | -0.3 | 1.1 | 20.0 | x
CN(CCOc1ccc(NS(C)(=O)=O)cc1)CCc1ccc(NS(C)(=O)=O)cc1 | 3.2 | x | x | x | x
CC(=O)c1ccc(NC(=O)CCC(=O)N2CC(C)Oc3ccc(C)cc32)cc1 (stereo not given) | 2.7 | -1.1 | 0.2 | 8.1 | x
Cc1ccc(-n2nc3c(N4CCC(C(=O)N5CCN(C)CC5)CC4)nnc(C)c3c2C)cc1 | -13.9 | -0.2 | 0.5 | 10.8 | x
CC[C@H](C)/C=C/C1=CC2=C(Cl)C(=O)[C@@]3(C)OC(=O)C(C(=O)[C@H](C)[C@@H](C)O)=C3C2=CO1 | 2.2 | 0.8 | 4.0 | 41.6* | 54.0*
Cc1cc(C)cc(NC(=O)NCC(O)COc2ccc([N+](=O)[O-])cc2)c1 (stereo not given) | 2.4 | -0.2 | -2.5 | -16.8 | x
CCn1c(Cc2cccn2C)nnc1SCC(=O)c1ccc(C)cc1 | -6.5 | -0.4 | -2.4 | -0.6 | x
COc1ccc(-c2nnc(CSc3nc4ccccc4c(=O)n3CC(C)C)o2)cc1OC | 6.6 | -0.5 | -0.8 | 45.2* | 44.2 | ATG4B conf=74.1*
O=C(CSc1nnc(-c2ccc(Br)o2)n1Cc1ccccc1)c1ccccc1F | 4.8 | 0.3 | -3.2 | 56.9* | 57.4*
COc1cccc(/C=C2/NC(=O)N(CC(=O)Nc3ccc(C)cc3)C2=O)c1OCc1cccc(C(=O)O)c1 | -218.6 | 0.0 | 0.5 | -0.5 | x
COc1ccc2c(c1OC)C(=O)OC2Nc1nc(-c2ccc(-c3ccccc3)cc2)cs1 (stereo not given) | -22.6 | -1.0 | 0.1 | 64.3* | 46.7 | ATG4B conf=39.5*
NC(=O)C1CCN(C2=C(NS(=O)(=O)c3ccc(Br)cc3)C(=O)c3ccccc3C2=O)CC1 | 21.2* | -0.1 | -9.9 | 64.2* | 60.1*
CCOC(=O)N1CCN(C2=C(NS(=O)(=O)c3ccc(Br)cc3)C(=O)c3ccccc3C2=O)CC1 | x | 0.2 | -3.3 | x | x
Cc1ccccc1NC(=O)/C(=C\c1cccs1)NC(=O)c1ccco1 | 5.4 | -1.0 | -3.8 | -7.8 | x
CCn1cc(C(=O)OCC(=O)c2cc(C)n(-c3ccccc3)c2C)c(=O)c2ccc(C)nc21 | 6.8 | -0.1 | 2.3 | 66.2* | 68.3*
Cc1ccsc1C1C(C#N)=C(N)N(N(C)C)C2=C1C(=O)CC(C)(C)C2 (stereo not given) | -12.6 | -0.6 | 3.8 | -3.4 | x
Cn1cccc1C(=O)NC(=O)COC(=O)CC12CC3CC(CC(Br)(C3)C1)C2 | 1.6 | -0.5 | 4.0 | 61.4* | 72.9*
CC(=O)N(CCCCl)C(C#N)c1ccccc1 (stereo not given) | 2.6 | -0.2 | 1.4 | 0.8 | x
CCCCn1nc2cc(C(=O)N(CC)c3ccc(OC)cc3)ccc2c1OCC | -31.7 | -0.2 | -0.8 | -3.4 | x
CCC(C)Sc1nnc(CSc2nc(C)cc(C)n2)n1C (stereo not given) | -0.5 | -0.9 | 2.1 | -6.8 | x
CC1CCC(NC(=O)c2ccc(S(C)(=O)=O)cc2)CC1 (stereo not given) | 3.7 | -0.4 | -1.9 | -6.9 | x
C=CC#CC[N+]1(CC#Cc2ccccc2)CCOCC1 | 28.8* | -0.3 | 0.7 | 69.8* | -2.7 | ATG4B conf=46.0*
Cc1ccc(F)cc1CNC(=O)c1cc(COc2ccc3ncccc3c2)on1 | -1.0 | -0.1 | 0.4 | 61.1* | 67.6*
O=C(NCCC1=CCCCC1)c1cc(COc2c(F)cccc2F)on1 | -1.7 | 0.2 | 3.8 | 17.5 | x
